Reference: publication PMC8385569 (JACC: Basic to Translational Science, 2021)

Legend:
[1] = tested on: mouse permanent coronary artery occlusion model; test: Mouse MI 28-day treatment, survival and histomorphometry; assay type: in vivo
[2] = tested on: differentiated HL-60 cells; test: Chemotaxis assay; assay type: cell-based, human
How it was run: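 In vitro chemotaxis toward test compound was measured in differentiated HL-60 cells: parental, FPR1-deficient and FPR2 KO lines. EC50 came from a nonlinear concentration-response curve.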

[3] = tested on: rat myocardial infarction (permanent coronary artery occlusion); test: Rat MI 5 days, immunohistochemistry of peri-infarct zone; assay type: in vivo; details: 1 mg/kg, 5 days post-artery ligation
[4] = tested on: noninfarcted rats challenged with LPS; test: Acute LPS challenge in rat, IL-10; assay type: in vivo; details: 1 mg/kg
How it was run: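 Adult male Sprague Dawley rats, 6-7 weeks old, without infarction, were dosed with test compound at 1 mg/kg and challenged with LPS. The read-out was IL-10 induction. Blood compound levels were taken 1.5 to 3 hours after dosing.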

[5] = tested on: rat myocardial infarction (permanent coronary artery occlusion); test: Rat MI permanent coronary artery occlusion, 6 weeks; assay type: in vivo; details: 1 mg/kg once per day
How it was run: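 Male Sprague Dawley rats, 6-7 weeks old, had permanent coronary artery occlusion by suture under ketamine/xylazine and isoflurane anesthesia. They received test compound at 1 mg/kg once daily for 6 weeks. LV volumes were measured by echocardiography. Terminally, under isoflurane, a 2.5-F conductance catheter was placed in the LV via right carotid cutdown, with parallel-conductance correction.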

[6] = target: T1, human FPR2 (Homo sapiens, UniProt P25090); test: BRET biosensor signaling, HEK293 cells expressing human FPR2; assay type: cell-based; details: Gαi1, Gαi2, Gαi3, GαoA, GαoB biosensors; FPR2 relative to FPR1
T1 sequence (P25090 1-351): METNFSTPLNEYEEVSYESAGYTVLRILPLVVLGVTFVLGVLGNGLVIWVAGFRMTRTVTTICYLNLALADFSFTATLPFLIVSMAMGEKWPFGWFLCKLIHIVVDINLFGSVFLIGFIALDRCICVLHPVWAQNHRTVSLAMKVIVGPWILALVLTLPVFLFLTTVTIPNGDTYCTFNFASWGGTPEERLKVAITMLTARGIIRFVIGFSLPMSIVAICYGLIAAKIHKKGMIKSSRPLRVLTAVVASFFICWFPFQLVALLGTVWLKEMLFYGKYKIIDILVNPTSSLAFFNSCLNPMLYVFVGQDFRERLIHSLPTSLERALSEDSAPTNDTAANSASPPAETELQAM
How it was run: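 HEK293 cells transiently expressed human FPR1 or FPR2 with Gαi1, Gαi2, Gαi3, GαoA or GαoB BRET biosensors, and test compound was titrated. EC50 came from a nonlinear concentration-response curve fit. Selectivity ratio was FPR2 EC50/FPR1 EC50.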

[7] = tested on: HL-60 cells; test: Oxidative burst assay; assay type: cell-based, human
[8] = tested on: mouse myocardial infarction (permanent LAD ligation); test: Mouse MI early short-term treatment, histology and in situ hybridization; assay type: in vivo; details: 3 mg/kg, 3 days post MI
How it was run: (§1)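 Male C57BL/6 mice, 10-12 weeks old, had the LAD permanently occluded by suture under ketamine/xylazine anesthesia and isoflurane ventilation. Test compound, 3 mg/kg, was given by oral gavage once daily, starting 24 hours post MI. Hearts were analyzed about 3 days after occlusion.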

[9] = tested on: isolated human neutrophils; test: Apoptosis assay of isolated human neutrophils activated with SAA; assay type: cell-based; details: co-incubation with BMS-986235 and SAA, relative to SAA-only treatment
[10] = tested on: mouse myocardial infarction (permanent LAD ligation); test: Mouse MI early short-term treatment, cardiac flow cytometry; assay type: in vivo; details: 3 mg/kg, 3 days post MI, mouse heart
How it was run: as §1

[11] = target: T2, human FPR1 (Homo sapiens, UniProt P21462); test: BRET biosensor signaling, HEK293 cells expressing human FPR1; assay type: cell-based
T2 sequence (P21462 1-350): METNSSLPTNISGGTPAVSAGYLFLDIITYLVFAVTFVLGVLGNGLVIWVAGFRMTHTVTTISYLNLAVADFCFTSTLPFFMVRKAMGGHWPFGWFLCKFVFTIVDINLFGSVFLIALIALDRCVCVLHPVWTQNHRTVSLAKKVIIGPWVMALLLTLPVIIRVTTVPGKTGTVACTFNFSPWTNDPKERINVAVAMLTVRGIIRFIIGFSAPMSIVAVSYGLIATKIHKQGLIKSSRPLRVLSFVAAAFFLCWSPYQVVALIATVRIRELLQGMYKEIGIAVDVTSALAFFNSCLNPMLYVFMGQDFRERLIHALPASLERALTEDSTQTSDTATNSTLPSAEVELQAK

[12] = tested on: isolated human whole blood; test: Human blood assay, cytokine and FPR2 mRNA expression; assay type: cell-based; details: for increase in IL-10 mRNA levels / increase in MCP-1 mRNA versus control: isolated human whole blood; for increase in IL-10 mRNA levels: average
[13] = tested on: rat myocardial ischemia-reperfusion injury; test: Rat ischemia-reperfusion study, 6 weeks; assay type: in vivo; details: 1 mg/kg, rat I/R
How it was run: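 Male Sprague Dawley rats, 6-7 weeks old, underwent coronary ischemia-reperfusion and received test compound at 1 mg/kg for 6 weeks. Hearts were arrested in diastole, removed and mounted on a modified Langendorff apparatus. Passive LV pressure-volume relationships were recorded ex vivo.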

[14] = tested on: BioGel-elicited peritoneal macrophages; test: Zymosan phagocytosis assay; assay type: cell-based, mouse

For `COc1cc(F)c([C@@H]2CNC(=O)[C@H]2NC(=O)Nc2ccccc2)c(F)c1` [BMS-986235, 1-((3S,4R)-4-(2,6-difluoro-4-methoxyphenyl)-2-oxopyrrolidin-3-yl)-3-phenylurea], the “mortality over the 4 week study” value ([1]; 3 mg/kg once a day oral) was “significant reduction”, the “reduction of infarct scar size relative to vehicle” value ([1]; 3 mg/kg, 4 weeks of treatment) was about 55% and the “concentrations at which chemotaxis attenuation was observed” value ([2]; HL-60 FPR1 KO, bell-shaped response) was over 120 nM. The enhancement in chemotaxis ([2]; HL-60 FPR2 KO line) was “no enhancement”, the “myocardial CD206 levels at peri-infarct zone versus vehicle” value [3] was “relative increases” and the “myocardial IL-10 levels at peri-infarct zone versus vehicle” value [3] was “relative increases”. The IL-10 induction [4] was “efficacious dose”, the “Infarct Wall Thickness, change vs vehicle” value [5] was “+38%” and the “LV End Diastolic Volume (echocardiography), change vs vehicle” value [5] was -26%. For the same molecule, the “LV End Systolic Volume (echocardiography), change vs vehicle” value [5] was -29%, the “Scar Area, change vs vehicle” value [5] was -26% and the “selectivity ratios (FPR2 EC50/FPR1 EC50)” value [6] was 164- to 614 fold. For the same molecule, the Ymax oxidative burst ([7]; HL-60 FPR1 KO line) was 38%, the oxidative burst activity ([7]; HL-60 FPR2 KO line) was “abolished” and the Ymax oxidative burst ([7]; HL-60 cells expressing both receptors) was 97%. For the same molecule, the EC50 ([7]; Homo sapiens, HL-60, read-out: EC50 oxidative burst) was 130 nM, the “arginase-1 mRNA within peri-infarct border zone, fold vs vehicle” value [8] was “+6.4 fold” and the “reduction of percentage of viable neutrophils” value [9] was 12%. For the same molecule, the “number of total macrophages relative to vehicle” value [10] was “unchanged”, the “BRET signal for Gα12 and Gα13” value [11] was “minimal to no increase” and the “increase in IL-10 mRNA levels” value ([12]; 0.1 μM) was 3 fold. For the same molecule, the “increase in MCP-1 mRNA versus control” value ([12]; 1 μM) was 28 fold, the “increase in MCP-1 mRNA versus control” value ([12]; 10 μM) was 54 fold and the “increase in IL-10 mRNA levels” value ([12]; 10 μM) was 6 fold. For the same molecule, the “induction of FPR2 mRNA” value ([12]; any concentration (0.01-10 µM)) was “no significant induction”, the “induction of IL-6 mRNA” value ([12]; any concentration (0.01-10 µM)) was “no significant induction” and the “induction of IL-8 mRNA” value ([12]; any concentration (0.01-10 µM)) was “no significant induction”. The “induction of TNFα mRNA” value ([12]; any concentration (0.01-10 µM)) was “no significant induction”, the “ex vivo LV pressure-volume curve vs vehicle” value [13] was “left shifted” and the “reduction of LV volume at end-diastole” value [13] was 26%. The “reduction of LV volume at end-systole” value [13] was 42%, the “transmural thickness of the infarct wall relative to vehicle” value [13] was “without altering” and the “viable myocardium at the distal end of the MI” value [13] was “trend toward increased”. The “% Viable Myocardium across infarct wall, increase vs vehicle” value ([13]; Mid MI region) was 31%, the “% Viable Myocardium across infarct wall, increase vs vehicle” value ([13]; Proximal MI region) was 31% and the “phagocytosis response above control macrophages” value ([14]; FPR2 KO-derived peritoneal macrophages) was “minimal response”. It also gave a Ymax zymosan phagocytosis ([14]; WT-derived peritoneal macrophages) of about 100%.
